# Experiments:
# [1] = system: Mycobacterium tuberculosis; experiment: Antitubercular activity against Mycobacterium tuberculosis H37Rv after 7 days by microplate alamar blue assay; type: functional; conditions: 168 h
# Method in brief: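 MIC against Mtb H37Rv by microplate alamar blue assay (MABA); MIC values interpolated by curve fitting.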
# [2] = system: Mycobacterium tuberculosis; experiment: Antitubercular activity against Mycobacterium tuberculosis H37Ra after 7 days by microplate alamar blue assay; type: functional; conditions: 168 h
# Vero = experiment: Cytotoxicity against African green monkey Vero cells after 72 hrs by CCK8 assay; type: cell-based; conditions: Chlorocebus sabaeus
# Method in brief: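 VERO African green monkey kidney cells; growth inhibition read by CCK-8 assay and reported as IC50. Values are means of two or more independent experiments, with variation <20%.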
# [3] = system: Mycobacterium tuberculosis; experiment: Antitubercular activity against fluorescent reporter strain of Mycobacterium tuberculosis H37Rv after 5 days by fluorescence assay; type: functional, organism-based; conditions: 120 h
# Method in brief: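 A fluorescent reporter strain of Mtb H37Rv was grown in liquid medium under aerobic conditions, and growth was read by fluorescence. MIC, IC50 and IC90 were determined.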
# [4] = system: Mycobacterium tuberculosis; experiment: Antitubercular activity against autoluminescent Mycobacterium tuberculosis H37Ra infected in noninvasive BALB/c mouse assessed as bioluminescence intensity by measuring relative light unit at 100 mg/kg, po qd for 6 days; type: functional
# Method in brief: (§1)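 Mice were infected intravenously with log-phase, marker-free autoluminescent Mtb H37Ra at 2 × 10^6 CFU per mouse. They were then dosed by oral gavage once daily for 6 consecutive days at 4, 20 or 100 mg/kg/day, with CMC-Na as vehicle. Bioluminescence (RLU) was read in the same live, anesthetized mice every other day and expressed as the RLUdayn/RLUday0 ratio. Mortality was monitored during treatment.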
# [5] = system: Mycobacterium tuberculosis; experiment: Antitubercular activity against autoluminescent Mycobacterium tuberculosis H37Ra infected in noninvasive BALB/c mouse assessed as bactericidal activity by measuring reduction in relative light unit at 100 mg/kg, po qd for 2 days relative to control; type: functional; method in brief: as §1
# [6] = system: Mycobacterium tuberculosis; experiment: Antitubercular activity against autoluminescent Mycobacterium tuberculosis H37Ra infected in noninvasive BALB/c mouse assessed as bioluminescence intensity by measuring relative light unit at 4 mg/kg, po qd for 6 days; type: functional; method in brief: as §1
# [7] = system: Mycobacterium tuberculosis; experiment: Antitubercular activity against autoluminescent Mycobacterium tuberculosis H37Ra infected in noninvasive BALB/c mouse assessed as bioluminescence intensity by measuring relative light unit at 20 mg/kg, po qd for 6 days; type: functional; method in brief: as §1
# [8] = system: Mycobacterium tuberculosis; experiment: Antitubercular activity against autoluminescent Mycobacterium tuberculosis H37Ra infected in noninvasive BALB/c mouse assessed as bactericidal activity by measuring reduction in relative light unit at 100 mg/kg, po qd for 4 days relative to control; type: functional
# [9] = system: Mycobacterium tuberculosis; experiment: Antitubercular activity against autoluminescent Mycobacterium tuberculosis H37Ra infected in po dosed noninvasive BALB/c mouse assessed as bioluminescence intensity by measuring relative light unit administered qd for 6 days; type: functional, organism-based; method in brief: as §1
# [10] = system: Mycobacterium tuberculosis; experiment: Antitubercular activity against autoluminescent Mycobacterium tuberculosis H37Ra infected in noninvasive BALB/c mouse assessed as bactericidal activity by measuring reduction in relative light unit at 100 mg/kg, po qd for 6 days relative to control; type: functional; method in brief: as §1
# Mus musculus = experiment: Toxicity in autoluminescent Mycobacterium tuberculosis H37Ra infected noninvasive BALB/c mouse assessed as mortality at 4 to 100 mg/kg, po qd for 6 days; type: organism-based; conditions: in vivo, 144 h; method in brief: as §1
SMILES,MIC [1],MIC [2],IC50 (Vero),further results
Cc1nn2ccc(C(F)(F)F)cc2c1C(=O)NCc1ccc(N2CCC(c3ccc(OC(F)(F)F)cc3)CC2)cc1,0.052 µM,1.73 µM,> 100000 nM,
Cc1ccn2nc(C)c(C(=O)NCc3ccc(N4CCC(c5ccc(OC(F)(F)F)cc5)CC4)cc3)c2c1,0.0077 µM,0.0057 µM,> 100000 nM,IC50 [3]: 5.1 nM; IC90 [3]: 12 nM; MIC [3]: 0.011 µM
Cc1nn2ccc(-c3ccccc3)cc2c1C(=O)NCc1ccc(N2CCC(c3ccc(OC(F)(F)F)cc3)CC2)cc1,0.479 µM,> 17.1 µM,,
Cc1ccn2nc(C)c(C(=O)NCc3ccc(N4CCN(c5ccc(F)cc5)CC4)cc3)c2c1,0.0131 µM,0.0066 µM,> 100000 nM,IC50 [3]: 2.5 nM; IC90 [3]: 6.5 nM; MIC [3]: 0.0063 µM
O=C(NCc1ccc(N2CCC(c3ccc(OC(F)(F)F)cc3)CC2)cc1)c1c(-c2ccccc2)nn2ccc(Cl)cc12,1.55 µM,> 16.5 µM,,
Cc1ccn2nc(C)c(C(=O)NCc3ccc(-c4ccc(OC(F)(F)F)cc4)cc3)c2c1,0.0137 µM,0.0068 µM,50700 nM,
CO[C@H]1/C=C/O[C@@]2(C)Oc3c(C)c(O)c4c(O)c(c(/C=N/N5CCN(C)CC5)c(O)c4c3C2=O)NC(=O)/C(C)=C\C=C\[C@H](C)[C@H](O)[C@@H](C)[C@@H](O)[C@@H](C)[C@H](OC(C)=O)[C@@H]1C [RIFAMPIN],0.0364 µM,0.00364 µM,,IC50 [3]: 4.1 nM; IC90 [3]: 6.9 nM; MIC [3]: 0.0065 µM
CCc1ccn2nc(C)c(C(=O)NCc3ccc(N4CCC(c5ccc(OC(F)(F)F)cc5)CC4)cc3)c2c1,0.0112 µM,0.0186 µM,> 100000 nM,
O=C(NCc1ccc(N2CCC(c3ccc(OC(F)(F)F)cc3)CC2)cc1)c1c(C2CC2)nn2ccc(Cl)cc12,0.0176 µM,0.176 µM,> 100000 nM,
Cc1ccn2nc(C)c(C(=O)NCc3ccc(N4CCCCC4)cc3)c2c1,0.0166 µM,0.0276 µM,> 100000 nM,
Cc1ccn2nc(C)c(C(=O)NCc3ccc(C(F)(F)F)cc3)c2c1,0.0691 µM,0.288 µM,> 100000 nM,
Cc1nn2ccc(C(C)(C)C)cc2c1C(=O)NCc1ccc(N2CCC(c3ccc(OC(F)(F)F)cc3)CC2)cc1,> 1.77 µM,> 17.7 µM,,
Cc1nn2ccc(Cl)cc2c1C(=O)NCc1ccc(N2CCC(c3ccc(OC(F)(F)F)cc3)CC2)cc1,0.0074 µM,0.0184 µM,> 100000 nM,
Cc1ccn2nc(C)c(C(=O)NCc3ccc(N(C)C)cc3)c2c1,0.0868 µM,0.31 µM,> 100000 nM,
Cc1nn2ccc(C(C)C)cc2c1C(=O)NCc1ccc(N2CCC(c3ccc(OC(F)(F)F)cc3)CC2)cc1,0.0472 µM,1.82 µM,,
NNC(=O)c1ccncc1 [ISONIAZID],2.99 µM,0.729 µM,,
CCc1nn2ccc(Cl)cc2c1C(=O)NCc1ccc(N2CCC(c3ccc(OC(F)(F)F)cc3)CC2)cc1,0.0108 µM,0.0538 µM,> 100000 nM,IC50 [3]: 31.3 nM; IC90 [3]: 150 nM; MIC [3]: 0.129 µM
Cc1ccn2nc(C)c(C(=O)NCc3ccc(N4CCC(C(F)(F)F)CC4)cc3)c2c1,0.0139 µM,0.0023 µM,> 100000 nM,
Cc1nn2ccccc2c1C(=O)NCc1ccc(N2CCC(c3ccc(OC(F)(F)F)cc3)CC2)cc1,0.0098 µM,0.59 µM,> 100000 nM,
Cc1nn2cccc(C)c2c1C(=O)NCc1ccc(N2CCC(c3ccc(OC(F)(F)F)cc3)CC2)cc1,1.15 µM,> 19.1 µM,,
Cc1nn2c(C)cccc2c1C(=O)NCc1ccc(N2CCC(c3ccc(OC(F)(F)F)cc3)CC2)cc1,0.115 µM,5.74 µM,,
CCc1nc2ccc(Cl)cn2c1C(=O)NCc1ccc(N2CCC(c3ccc(OC(F)(F)F)cc3)CC2)cc1 [TELACEBEC],0.0108 µM,0.0054 µM,> 100000 nM,
O=C(NCc1ccc(N2CCC(c3ccc(OC(F)(F)F)cc3)CC2)cc1)c1cnn2ccc(Cl)cc12,0.359 µM,18.9 µM,,
COc1ccn2nc(C)c(C(=O)NCc3ccc(N4CCC(c5ccc(OC(F)(F)F)cc5)CC4)cc3)c2c1,0.0111 µM,0.0056 µM,> 100000 nM,RLU [4]: 0.15; RLU [5]: 3.6; RLU [6]: 0.4; IC50 [3]: 2.5 nM; IC90 [3]: 5.7 nM; MIC [3]: 0.0056 µM; RLU [7]: 0.19; RLU [8]: 5; Activity [9]: Dose-dependent effect; RLU [10]: 6.5; Activity (Mus musculus): Non-toxic
Cc1ccc2c(C(=O)NCc3ccc(N4CCC(c5ccc(OC(F)(F)F)cc5)CC4)cc3)c(C)nn2c1,0.0134 µM,0.574 µM,> 100000 nM,

# From ChEMBL document CHEMBL3612066, “Design, Synthesis, and Biological Evaluation of Pyrazolo[1,5-a]pyridine-3-carboxamides as Novel Antitubercular Agents” (ACS Med Chem Lett, 2015)
